Several values for one entry are separate records, joined by “and”; a condition that tells them apart may be missing. Equal entries are not always repeated.
System: Fibroblast
Test: Multiplex assay against human fibroblast
Format: toxicity, cell-based
Method in brief: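 Compound was added to live cells that had been stained at seeding with Hoechst33342, BioTracker Green Microtubule Cytoskeleton Dye, MitoTracker Red and Annexin V Alexa Fluor 680, and imaging followed on a CQ1 microscope at 37°C and 5% CO2. CellPathfinder machine-learning gating divided cells into Hoechst high-intensity objects or normal cells, normal cells into healthy, pyknosed or fragmented nuclei, and pyknosed cells into mitotic or apoptotic. Tubulin, mitochondrial-mass and membrane-permeability phenotypes are per cents of healthy-nucleus cells.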

[1] = 12 h, 1 µM, compound concentration 1 uM
[2] = 12 h, 10 µM, compound concentration 10 uM
[3] = 24 h, 1 µM, compound concentration 1 uM
[4] = 24 h, 10 µM, compound concentration 10 uM
[5] = 48 h, 1 µM, compound concentration 1 uM
[6] = 48 h, 10 µM, compound concentration 10 uM

## C[C@H](C[C@H](N)C(=O)O)C(=O)O [2S,4R-4-METHYLGLUTAMATE]
[1]
  Population Apoptotic (%): 17.14% and 40%
  Population Fragmented Nuclei (%): 10.46% and 7.78%
  Population Healthy Nuclei (%): 66.67% and 77.25%
  Population Hoechst High Intensity Objects (%): 0%
  Population Membrane Permeable-Phenotype (%): 1.96% and 3.1%
  Population Mitochondria Different-Phenotype (%): 8.82% and 6.98%
  Population Mitotic Cells (%): 82.86% and 60%
  Population Normal (%): 100%
  Population Pyknosed Nuclei (%): 22.88% and 14.97%
  Population Tubulin-Different-Phenotype (%): 9.8% and 13.95%
  Total Cell Count: 153 and 167
[2]
  Population Apoptotic (%): 12.5% and 8.57%
  Population Fragmented Nuclei (%): 12.57% and 5.6%
  Population Healthy Nuclei (%): 64.57% and 79.31%
  Population Hoechst High Intensity Objects (%): 0%
  Population Mitochondria Different-Phenotype (%): 11.5% and 11.96%
  Population Mitotic Cells (%): 87.5% and 91.43%
  Population Normal (%): 100%
  Population Pyknosed Nuclei (%): 22.86% and 15.09%
  Population Tubulin-Different-Phenotype (%): 17.7% and 19.02%
  Total Cell Count: 175 and 232
[3]
  Population Fragmented Nuclei (%): 9.47% and 7.6%
  Population Healthy Nuclei (%): 73.16% and 83.04%
  Population Hoechst High Intensity Objects (%): 0%
  Population Membrane Permeable-Phenotype (%): 3.6% and 1.41%
  Population Mitochondria Different-Phenotype (%): 2.16% and 9.86%
  Population Mitotic Cells (%): 90.91% and 68.75%
  Population Normal (%): 100%
  Population Pyknosed Nuclei (%): 17.37% and 9.36%
  Population Tubulin-Different-Phenotype (%): 12.95% and 10.56%
  Total Cell Count: 190 and 171
[4]
  Population Apoptotic (%): 19.35% and 15.79%
  Population Fragmented Nuclei (%): 10.38% and 3.95%
  Population Healthy Nuclei (%): 72.68% and 87.72%
  Population Hoechst High Intensity Objects (%): 0%
  Population Membrane Permeable-Phenotype (%): 6.02% and 0%
  Population Mitochondria Different-Phenotype (%): 6.02% and 4.5%
  Population Mitotic Cells (%): 80.65% and 84.21%
  Population Normal (%): 100%
  Population Pyknosed Nuclei (%): 16.94% and 8.33%
  Population Tubulin-Different-Phenotype (%): 18.05% and 14.5%
  Total Cell Count: 183 and 228
[5]
  Population Apoptotic (%): 16.67% and 37.5%
  Population Fragmented Nuclei (%): 6.91% and 10.23%
  Population Healthy Nuclei (%): 84.79% and 85.23%
  Population Hoechst High Intensity Objects (%): 0%
  Population Membrane Permeable-Phenotype (%): 1.63% and 1.33%
  Population Mitotic Cells (%): 83.33% and 62.5%
  Population Normal (%): 100%
  Population Pyknosed Nuclei (%): 8.29% and 4.55%
  Population Tubulin-Different-Phenotype (%): 10.33% and 18%
  Total Cell Count: 217 and 176
[6]
  Population Apoptotic (%): 28.57% and 21.43%
  Population Fragmented Nuclei (%): 9.04% and 3.43%
  Population Healthy Nuclei (%): 83.51% and 90.56%
  Population Hoechst High Intensity Objects (%): 0%
  Population Membrane Permeable-Phenotype (%): 0% and 2.37%
  Population Mitotic Cells (%): 71.43% and 78.57%
  Population Normal (%): 100%
  Population Pyknosed Nuclei (%): 7.45% and 6.01%
  Population Tubulin-Different-Phenotype (%): 10.83% and 15.64%
  Total Cell Count: 188 and 233

## COc1c(Nc2ccc(S(C)(=O)=O)nc2C)ncnc1OC1CCN(C(=O)OC(C)C)CC1 [ADP-597]
[1]
  Population Apoptotic (%): 57% and 42%
  Population Fragmented Nuclei (%): 14% and 27%
  Population Healthy Nuclei (%): 71% and 40%
  Population Hoechst High Intensity Objects (%): 3% and 4%
  Population Membrane Permeable-Phenotype (%): 0% and 2%
  Population Mitochondria Different-Phenotype (%): 10% and 7%
  Population Mitotic Cells (%): 42% and 57%
  Population Normal (%): 96% and 95%
  Population Pyknosed Nuclei (%): 14% and 33%
  Population Tubulin-Different-Phenotype (%): 34% and 27%
  Total Cell Count: 133 and 105
[2]
  Population Apoptotic (%): 44% and 39%
  Population Fragmented Nuclei (%): 21% and 43%
  Population Healthy Nuclei (%): 58% and 27%
  Population Hoechst High Intensity Objects (%): 2%
  Population Membrane Permeable-Phenotype (%): 0% and 11%
  Population Mitochondria Different-Phenotype (%): 15% and 14%
  Population Mitotic Cells (%): 56% and 60%
  Population Normal (%): 97% and 98%
  Population Pyknosed Nuclei (%): 20% and 28%
  Population Tubulin-Different-Phenotype (%): 54% and 77%
  Total Cell Count: 127 and 100
[3]
  Population Apoptotic (%): 47% and 37%
  Population Fragmented Nuclei (%): 17% and 25%
  Population Healthy Nuclei (%): 67% and 50%
  Population Hoechst High Intensity Objects (%): 4% and 10%
  Population Membrane Permeable-Phenotype (%): 0% and 10%
  Population Mitochondria Different-Phenotype (%): 1% and 2%
  Population Mitotic Cells (%): 52% and 62%
  Population Normal (%): 95% and 89%
  Population Pyknosed Nuclei (%): 15% and 24%
  Population Tubulin-Different-Phenotype (%): 27% and 48%
  Total Cell Count: 146 and 109
[4]
  Population Apoptotic (%): 52% and 27%
  Population Fragmented Nuclei (%): 20% and 49%
  Population Healthy Nuclei (%): 60% and 31%
  Population Hoechst High Intensity Objects (%): 5% and 6%
  Population Membrane Permeable-Phenotype (%): 0% and 10%
  Population Mitochondria Different-Phenotype (%): 5% and 3%
  Population Mitotic Cells (%): 47% and 72%
  Population Normal (%): 94% and 93%
  Population Pyknosed Nuclei (%): 18% and 19%
  Population Tubulin-Different-Phenotype (%): 41% and 75%
  Total Cell Count: 131 and 99
[5]
  Population Apoptotic (%): 64% and 42%
  Population Fragmented Nuclei (%): 25% and 28%
  Population Healthy Nuclei (%): 63% and 51%
  Population Hoechst High Intensity Objects (%): 2% and 9%
  Population Membrane Permeable-Phenotype (%): 0% and 2%
  Population Mitochondria Different-Phenotype (%): 4% and 0%
  Population Mitotic Cells (%): 35% and 57%
  Population Normal (%): 97% and 90%
  Population Pyknosed Nuclei (%): 11% and 20%
  Population Tubulin-Different-Phenotype (%): 30% and 59%
  Total Cell Count: 152 and 102
[6]
  Population Apoptotic (%): 73% and 75%
  Population Fragmented Nuclei (%): 29% and 56%
  Population Healthy Nuclei (%): 58% and 36%
  Population Hoechst High Intensity Objects (%): 8% and 2%
  Population Membrane Permeable-Phenotype (%): 0% and 2%
  Population Mitochondria Different-Phenotype (%): 20% and 18%
  Population Mitotic Cells (%): 26% and 25%
  Population Normal (%): 91% and 97%
  Population Pyknosed Nuclei (%): 12% and 7%
  Population Tubulin-Different-Phenotype (%): 57% and 84%
  Total Cell Count: 131 and 108

## COc1cc(Nc2ncc3c(n2)-c2ccc(Cl)cc2C(c2c(F)cccc2OC)=NC3)ccc1C(=O)O [ALISERTIB]
[1]
  Population Apoptotic (%): 39% and 42%
  Population Fragmented Nuclei (%): 11% and 18%
  Population Healthy Nuclei (%): 66% and 47%
  Population Hoechst High Intensity Objects (%): 1% and 8%
  Population Membrane Permeable-Phenotype (%): 2% and 7%
  Population Mitochondria Different-Phenotype (%): 4% and 7%
  Population Mitotic Cells (%): 60% and 57%
  Population Normal (%): 98% and 91%
  Population Pyknosed Nuclei (%): 21% and 33%
  Population Tubulin-Different-Phenotype (%): 23% and 41%
[2]
  Population Apoptotic (%): 56% and 48%
  Population Fragmented Nuclei (%): 28% and 35%
  Population Healthy Nuclei (%): 47% and 30%
  Population Hoechst High Intensity Objects (%): 13% and 8%
  Population Membrane Permeable-Phenotype (%): 1% and 4%
  Population Mitochondria Different-Phenotype (%): 22% and 16%
  Population Mitotic Cells (%): 43% and 51%
  Population Normal (%): 86% and 91%
  Population Pyknosed Nuclei (%): 24% and 33%
  Population Tubulin-Different-Phenotype (%): 69% and 64%
  Total Cell Count: 209 and 89
[3]
  Population Apoptotic (%): 36% and 48%
  Population Fragmented Nuclei (%): 12% and 26%
  Population Healthy Nuclei (%): 69% and 47%
  Population Hoechst High Intensity Objects (%): 2% and 4%
  Population Membrane Permeable-Phenotype (%): 2% and 4%
  Population Mitochondria Different-Phenotype (%): 6%
  Population Mitotic Cells (%): 63% and 51%
  Population Normal (%): 97% and 95%
  Population Pyknosed Nuclei (%): 18% and 26%
  Population Tubulin-Different-Phenotype (%): 28% and 47%
  Total Cell Count: 123
[4]
  Population Apoptotic (%): 64% and 56%
  Population Fragmented Nuclei (%): 29% and 45%
  Population Healthy Nuclei (%): 44% and 36%
  Population Hoechst High Intensity Objects (%): 13% and 5%
  Population Membrane Permeable-Phenotype (%): 1% and 0%
  Population Mitochondria Different-Phenotype (%): 24% and 9%
  Population Mitotic Cells (%): 35% and 43%
  Population Normal (%): 86% and 94%
  Population Pyknosed Nuclei (%): 25% and 18%
  Population Tubulin-Different-Phenotype (%): 68% and 71%
  Total Cell Count: 191 and 93
[5]
  Population Apoptotic (%): 57% and 38%
  Population Fragmented Nuclei (%): 15% and 33%
  Population Healthy Nuclei (%): 65% and 42%
  Population Hoechst High Intensity Objects (%): 5%
  Population Membrane Permeable-Phenotype (%): 4% and 7%
  Population Mitochondria Different-Phenotype (%): 5%
  Population Mitotic Cells (%): 42% and 61%
  Population Normal (%): 94%
  Population Pyknosed Nuclei (%): 19% and 24%
  Population Tubulin-Different-Phenotype (%): 32% and 54%
  Total Cell Count: 115
[6]
  Population Apoptotic (%): 84% and 66%
  Population Fragmented Nuclei (%): 38% and 37%
  Population Healthy Nuclei (%): 35% and 51%
  Population Hoechst High Intensity Objects (%): 23% and 8%
  Population Membrane Permeable-Phenotype (%): 5% and 2%
  Population Mitochondria Different-Phenotype (%): 37% and 15%
  Population Mitotic Cells (%): 15% and 33%
  Population Normal (%): 76% and 91%
  Population Pyknosed Nuclei (%): 26% and 11%
  Population Tubulin-Different-Phenotype (%): 80% and 65%
  Total Cell Count: 188 and 85
